Usually MIC50 stands for the lowest concentration that inhibits either 50% of growth or 50% of the strains tested, depending on the study. A lower MIC50 goes with greater potency. For orientation: MIC90 means the lowest concentration that inhibits either 90% of growth or 90% of the strains tested, depending on the study. As a reminder, the ED50 is the dose at which the effect has come halfway, by size or by number of responders. High values mean a need for a large dose, low ones an effect at a small dose.

≈ marks a conversion by molar mass, not a printed value.

Type in all cases: functional
The test system of assay [1] is Streptococcus sp. The experiment in a line: In vitro inhibitory activity against Streptococci EryRi (98).
Assay [2] concerns Haemophilus. The experiment in a line: In vitro inhibitory activity against Haemophilus AmpR (37).
In assay [3] the test system is Enterococcus. The experiment in a line: In vitro inhibitory activity against enterococci EryRi (19).
In assay [4] the test system is Mus musculus. The experiment in a line: In Vivo evaluation for its effective dose against Streptococcus pneumoniae (030SJ6 EryRc). A digest of the protocol: (§1)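 Male Charles River CD1 mice, 20-22 g, 10 per dose group, infected intraperitoneally with 0.5 mL diluted overnight broth culture (physiological buffer or 5% hog mucine) at 10-100 times the minimal lethal dose. Compound suspended in carboxymethylcellulose, 0.5 mL given orally immediately and 4 h postinfection. Survival followed 8-10 days; ED50 (unitary dose protecting 50% from death) by Litchfield-Wilcoxon probit method.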

Assay [5] relates to Mus musculus. As to the kind of experiment: In Vivo evaluation for its effective dose against Streptococcus pneumoniae (030MV2 EryRc). A digest of the protocol: as §1
Assay [6] can be described thus: In vitro inhibitory activity against Pneumococci PenR (65).
Assay [7] can be described thus: In vitro inhibitory activity against Pneumococci EryRc (34).
Assay [8] concerns Mus musculus. The experiment in a line: In Vivo evaluation for its effective dose against Staphylococcus aureus (011GO25 EryRi. The method, boiled down:
as §1

In assay [9] the test system is Enterococcus. The experiment in a line: In vitro inhibitory activity against enterococci EryRc (13).
Assay [10] concerns Mus musculus. The experiment in a line: In Vivo evaluation for its effective dose against Streptococcus pneumoniae (030RO1 EryRi). The method, boiled down:
as §1

The test system of assay [11] is Mus musculus. The experiment in a line: In Vivo evaluation for its effective dose against Streptococcus pneumoniae (030Cr29 EryRc). A digest of the protocol:
as §1

Assay [12] concerns Staphylococcus sp. The experiment in a line: In vitro inhibitory activity against Staphylococci EryRi (65).
In assay [13] the test system is Haemophilus. As to the kind of experiment: In vitro inhibitory activity against Haemophilus AmpS (43).
The test system of assay [14] is Mus musculus. As to the kind of experiment: In Vivo evaluation for its effective dose against Streptococcus pneumoniae (030SJ1 EryRc). A digest of the protocol: as §1
The subject of assay [15] is Streptococcus sp. The experiment in a line: In vitro inhibitory activity against Streptococci EryR (27).
The test system of assay [16] is Staphylococcus sp. As to the kind of experiment: In vitro inhibitory activity against Staphylococci Staphylococci EryRc (23).
Assay [17] deals with Streptococcus pneumoniae. The experiment in a line: In vitro inhibitory activity against Streptococcus pneumoniae (EryRi 030SJ5i). A digest of the protocol:
(§2)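 Two-fold agar dilution on Mueller-Hinton agar (pH 7.4). Inoculum from overnight plate cultures suspended in Mueller-Hinton broth, adjusted to 10^9 CFU/mL, diluted 1:200 and spotted by multipoint inoculator at about 10^4 CFU/spot. Plates incubated 37 °C for 20 h. MIC taken as lowest concentration with no visible growth.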

Assay [18] relates to Staphylococcus aureus. The experiment in a line: In vitro inhibitory activity against Staphylococcus aureus (011UC4). A digest of the protocol:
as §2

The subject of assay [19] is Escherichia coli. As to the kind of experiment: In vitro inhibitory activity against Escherichia coli (250 UC5). A digest of the protocol:
as §2

The test system of assay [20] is Haemophilus influenzae. As to the kind of experiment: In vitro inhibitory activity against Haemophilus influenzae (351HT3). The method, boiled down: as §2
Assay [21] has as its system Staphylococcus aureus. As to the kind of experiment: In vitro inhibitory activity against Staphylococcus aureus (EryRi 011GO25i). A digest of the protocol:
as §2

In assay [22] the test system is Streptococcus pneumoniae. As to the kind of experiment: In vitro inhibitory activity against Streptococcus pneumoniae (EryRc 030SJ1). The method, boiled down:
as §2

The test system of assay [23] is Streptococcus pneumoniae. As to the kind of experiment: In vitro inhibitory activity against Streptococcus pneumoniae (032UC1). The method, boiled down:
as §2

For assay [24], the system named is Streptococcus pyogenes. The experiment in a line: In vitro inhibitory activity against Streptococcus pyogenes (02A1UC1). The method, boiled down: as §2
Assay [25] relates to Staphylococcus epidermidis. As to the kind of experiment: In vitro inhibitory activity against Staphylococcus epidermidis (EryRi 012GO11i). The method, boiled down:
as §2

Assay [26] concerns Staphylococcus aureus. As to the kind of experiment: In vitro inhibitory activity against Staphylococcus aureus (EryRc 011CB20). A digest of the protocol:
as §2

The subject of assay [27] is Haemophilus influenzae. As to the kind of experiment: In vitro inhibitory activity against Haemophilus influenzae (351CB12). A digest of the protocol:
as §2

As to `CO[C@@H]1[C@@H](OC2OC(C)C(OC3CC(C)(O)C(OC(=O)CC(C)C)C(C)O3)C(N(C)C)C2O)[C@@H](CC=O)C[C@@H](C)[C@@H](O)/C=C/C=C/C[C@@H](C)OC(=O)C[C@H]1OC(C)=O` (some centres undefined), the MIC50 in assay [1] came to 5 µg/mL (≈ 6.04 µM); in assay [2] it was 5 µg/mL (≈ 6.04 µM); in [3] it was 1.2 µg/mL (≈ 1.45 µM); in assay [6] it was 0.3 µg/mL (≈ 0.362 µM); in assay [7], 20 µg/mL (≈ 24.2 µM); in assay [9], 40 µg/mL (≈ 48.3 µM). Further, the MIC50 in assay [12] was determined as 1.2 µg/mL (≈ 1.45 µM); in assay [13], 5 µg/mL (≈ 6.04 µM); in assay [15] it was 5 µg/mL (≈ 6.04 µM); in assay [16] it was 40 µg/mL (≈ 48.3 µM). Also, the MIC90 in [1] was 40 µg/mL (≈ 48.3 µM); in assay [2], 20 µg/mL (≈ 24.2 µM); in [3] it was 1.2 µg/mL (≈ 1.45 µM); in [6], 40 µg/mL (≈ 48.3 µM); in assay [7], 40 µg/mL (≈ 48.3 µM); in assay [9], 40 µg/mL (≈ 48.3 µM). In addition, the MIC90 is 2.5 µg/mL (≈ 3.02 µM) in assay [12], 20 µg/mL (≈ 24.2 µM) in assay [13], 40 µg/mL (≈ 48.3 µM) in [15] and 40 µg/mL (≈ 48.3 µM) in assay [16]. Also, the ED50 in [4], in assay [5], in [8], in assay [10], in assay [11] and in assay [14] was over 100 mg/kg in each case.
As to `CC[C@H]1OC(=O)[C@H](C)C(=O)[C@H](C)[C@@H](O[C@@H]2O[C@H](C)C[C@H](N(C)C)[C@H]2O)[C@](C)(OC)C[C@@H](C)/C(=N/OCOCCOC)[C@H](C)[C@@H](O)[C@]1(C)O`, the MIC came to 10 µg/mL (≈ 14.5 µM) in assay [17]; 1.2 µg/mL (≈ 1.74 µM) in assay [18]; 40 µg/mL (≈ 57.9 µM) in assay [19]; 40 µg/mL (≈ 57.9 µM) in assay [20]; 2.5 µg/mL (≈ 3.62 µM) in assay [21]; 40 µg/mL (≈ 57.9 µM) in assay [22]. For the same compound, the MIC worked out at 0.15 µg/mL (≈ 0.217 µM) in [23]; 0.15 µg/mL (≈ 0.217 µM) in assay [24]; 1.2 µg/mL (≈ 1.74 µM) in [25]; 40 µg/mL (≈ 57.9 µM) in assay [26]; 40 µg/mL (≈ 57.9 µM) in assay [27].
For the compound `CCCN1C(=O)O[C@]2(C)[C@@H](CC)OC(=O)[C@H](C)C(=O)[C@H](C)[C@@H](O[C@@H]3O[C@H](C)C[C@H](N(C)C)[C@H]3O)[C@](C)(OC)C[C@@H](C)C(=O)[C@H](C)[C@@H]12`, the MIC turned out to be 40 µg/mL (≈ 61.1 µM) in [17]; 1.2 µg/mL (≈ 1.83 µM) in assay [18]; 40 µg/mL (≈ 61.1 µM) in [19]; 40 µg/mL (≈ 61.1 µM) in [20]; 5 µg/mL (≈ 7.64 µM) in assay [21]; 40 µg/mL (≈ 61.1 µM) in assay [22]. Further, the MIC in [23] was found to be 0.04 µg/mL (≈ 0.0611 µM); in assay [24], 0.15 µg/mL (≈ 0.229 µM); in assay [25], 40 µg/mL (≈ 61.1 µM); in assay [26], 40 µg/mL (≈ 61.1 µM); in [27], 40 µg/mL (≈ 61.1 µM).
For the compound `CC[C@H]1OC(=O)[C@H](C)[C@@]2(O)O[C@@](C)(C[C@@H](C)/C(=N\O)[C@H](C)[C@@H](O)[C@]1(C)O)[C@H](O[C@@H]1O[C@H](C)C[C@H](N(C)C)[C@H]1O)[C@H]2C`, the MIC in [17] stood at 40 µg/mL (≈ 67.9 µM); in assay [18], 40 µg/mL (≈ 67.9 µM); in [19] it was 40 µg/mL (≈ 67.9 µM); in [20], 10 µg/mL (≈ 17 µM); in assay [21], 40 µg/mL (≈ 67.9 µM); in [22] it was 40 µg/mL (≈ 67.9 µM). Further, the MIC in assay [23] worked out at 40 µg/mL (≈ 67.9 µM); in [24] it was 40 µg/mL (≈ 67.9 µM); in [25] it was 40 µg/mL (≈ 67.9 µM); in assay [26] it was 40 µg/mL (≈ 67.9 µM); in [27], 10 µg/mL (≈ 17 µM).

The values are drawn from ChEMBL document CHEMBL1131139, “Synthesis and antibacterial activity of ketolides (6-O-methyl-3-oxoerythromycin derivatives): a new class of antibacterials highly potent against macrolide-resistant and -susceptible respiratory pathogens” (1998).
